Laboratory results from ChEMBL document CHEMBL4706717, “Covalent Occlusion of the RORγt Ligand Binding Pocket Allows Unambiguous Targeting of an Allosteric Site” (ACS Med Chem Lett, 2021).
pIC50: −log10 of the molar value. Activity calls are given as the source filed them. No cut-off for these calls is given here.

Experiments:
[1] = target: T1, Nuclear receptor ROR-gamma (Homo sapiens, UniProt P51449); assay: Orthosteric inverse agonist activity at recombinant human N-terminal His6-tagged RORgammat ligand binding domain (265 to 518 residues) expressed in Escherichia coli BL21 (DE3) assessed as reduction in coactivator, N-terminal biotinylated SRC-1 box2 peptide recruitment incubated for 60 mins by TR-FRET assay
T1 sequence (P51449 whole entry): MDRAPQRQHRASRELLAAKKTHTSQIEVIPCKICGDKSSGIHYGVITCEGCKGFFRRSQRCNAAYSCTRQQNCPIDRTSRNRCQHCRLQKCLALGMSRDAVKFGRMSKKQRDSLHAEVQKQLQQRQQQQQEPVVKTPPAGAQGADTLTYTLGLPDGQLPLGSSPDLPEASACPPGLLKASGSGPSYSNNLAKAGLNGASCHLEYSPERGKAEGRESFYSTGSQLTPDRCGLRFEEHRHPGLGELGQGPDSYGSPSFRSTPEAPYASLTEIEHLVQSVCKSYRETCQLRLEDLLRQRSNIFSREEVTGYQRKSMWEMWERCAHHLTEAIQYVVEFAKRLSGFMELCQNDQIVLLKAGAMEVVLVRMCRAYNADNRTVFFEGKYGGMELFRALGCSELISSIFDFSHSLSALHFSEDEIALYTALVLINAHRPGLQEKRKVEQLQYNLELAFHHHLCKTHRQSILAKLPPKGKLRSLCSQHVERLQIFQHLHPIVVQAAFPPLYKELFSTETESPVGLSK

[2] = species on record: Homo sapiens; assay: Binding affinity to recombinant human N-terminal His6-tagged RORgammat ligand binding domain (265 to 507 residues) Cys320Ala mutant expressed in Escherichia coli BL21 (DE3) incubated for overnight by Q-TOF-MS analysis
In short: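 Ligation of His6-RORγt LBD (residues 265-507, used for mutagenesis work) at 20 μM with 5-10 eq probe in 50 mM TRIS (pH 5.3-5.8), 50 mM NaCl, 5 mM CHAPS, 0.1% BSA, continuous mixing overnight at 4°C or RT; LC-MS Q-TOF, deconvoluted spectra; percent ligation from ratio of mass peaks.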

[3] = target: T2, Peroxisome proliferator-activated receptor gamma (Homo sapiens) (UniProt P37231); assay: Binding affinity to PPARgamma (unknown origin)
T2 sequence (whole entry): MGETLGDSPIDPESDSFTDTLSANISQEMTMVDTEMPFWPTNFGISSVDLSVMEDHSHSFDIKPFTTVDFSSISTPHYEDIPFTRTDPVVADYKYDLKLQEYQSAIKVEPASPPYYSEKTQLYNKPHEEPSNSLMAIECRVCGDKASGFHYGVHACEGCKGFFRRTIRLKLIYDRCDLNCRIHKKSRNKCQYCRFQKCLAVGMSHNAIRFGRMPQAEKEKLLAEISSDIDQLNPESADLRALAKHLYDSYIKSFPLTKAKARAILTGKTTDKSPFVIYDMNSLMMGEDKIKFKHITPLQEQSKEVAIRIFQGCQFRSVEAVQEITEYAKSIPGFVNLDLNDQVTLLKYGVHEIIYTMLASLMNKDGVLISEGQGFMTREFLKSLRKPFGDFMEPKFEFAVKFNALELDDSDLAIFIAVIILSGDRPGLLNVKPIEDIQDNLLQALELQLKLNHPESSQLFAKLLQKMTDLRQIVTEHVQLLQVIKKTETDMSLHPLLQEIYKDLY

[4] = target: T3, Nuclear receptor ROR-gamma (Homo sapiens) (UniProt P51449); assay: (§1) Orthosteric agonist activity at GW9662-ligated recombinant human N-terminal His6-tagged RORgammat ligand binding domain (265 to 518 residues) expressed in Escherichia coli BL21 (DE3) assessed as increase in coactivator, N-terminal biotinylated SRC-1 box2 peptide recruitment in presence of GW9662 incubated for 60 mins by TR-FRET assay
T3 sequence (whole entry): T1 sequence (P51449 whole entry)
In short: (§2)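 Dose response: probe and His6-RORγt LBD (265-518, 20 μM) co-titrated (1.4x series, top 10 eq, 200 μM) in pH 5.8 TRIS/NaCl/CHAPS/BSA buffer overnight (4°C or RT per compound). Then 100 nM LBD, 100 nM biotin-SRC-1 box2, Tb anti-His, d2-streptavidin in HEPES pH 7.5, 150 mM NaCl, 5 mM DTT, 0.1% BSA, 0.1 mM CHAPS, 1% DMSO; top probe 1 μM; 60 min RT; 665/620 nm ratio; four-parameter fit; triplicate, ≥2 experiments.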

[5] = target: T3, Nuclear receptor ROR-gamma (Homo sapiens); assay: as §1, with “2-chloro-5-nitro-N-o-tolylbenzamide-ligated” for “GW9662-ligated”, “2-chloro-5-nitro-N-o-tolylbenzamide” for “GW9662”; in short: as §2
[6] = target: T3, Nuclear receptor ROR-gamma (Homo sapiens); assay: as §1, with “2-chloro-5-nitro-N-(2-(trifluoromethyl)phenyl)benzamide-ligated” for “GW9662-ligated”, “2-chloro-5-nitro-N-(2-(trifluoromethyl)phenyl)benzamide” for “GW9662”; in short: as §2
[7] = target: T3, Nuclear receptor ROR-gamma (Homo sapiens); assay: as §1, with “2-chloro-N-(2,6-dimethylphenyl)-5-nitrobenzamide-ligated” for “GW9662-ligated”, “2-chloro-N-(2,6-dimethylphenyl)-5-nitrobenzamide” for “GW9662”; in short: as §2
[8] = target: T3, Nuclear receptor ROR-gamma (Homo sapiens); conditions: filed as inverse agonist, dose 10.0 µM
[9] = target: T3, Nuclear receptor ROR-gamma (Homo sapiens); conditions: filed as inverse agonist, dose 10.0 µM; remark: listed apart in the source

SMILES	Activity [3]	further results
O=C(Nc1ccccc1)c1cc([N+](=O)[O-])ccc1Cl	–	pIC50 [1]: 7.07; Activity [2]: inactive
O=C(Nc1ccsc1)c1cc([N+](=O)[O-])ccc1Cl	Active	pIC50 [1]: 6.91
O=C(c1cc([N+](=O)[O-])ccc1Cl)n1cccc1	inactive	–
Cc1ccccc1NC(=O)c1cc([N+](=O)[O-])ccc1Cl	Active	pIC50 [1]: 7.11
CC(C)CCC[C@@H](C)[C@H]1CC[C@H]2[C@@H]3CC=C4C[C@@H](O)CC[C@]4(C)[C@H]3CC[C@]12C	–	Activity [4]: inactive; Activity [5]: inactive; Activity [6]: inactive; Activity [7]: inactive
O=C(NC1CCCCC1)c1cc([N+](=O)[O-])ccc1Cl	Active	–
O=C(O)c1ccc(NCc2c(-c3c(Cl)cccc3C(F)(F)F)noc2-c2cc[nH]c2)cc1	–	ΔTm [8]: 2.1 °C
C[C@H]1O[C@@H](O[C@H]2[C@@H](O)C[C@H](O[C@H]3[C@@H](O)C[C@H](O[C@H]4CC[C@@]5(C)[C@H](CC[C@@H]6[C@@H]5C[C@@H](O)[C@]5(C)[C@@H](C7=CC(=O)OC7)CC[C@]65O)C4)O[C@@H]3C)O[C@@H]2C)C[C@H](O)[C@@H]1O	–	ΔTm [9]: -0.2 °C

The next lines start with results.

Activity [3]	SMILES	further results
Active	Cc1cccc(NC(=O)c2cc([N+](=O)[O-])ccc2Cl)c1	–
Active	COc1ccc(NC(=O)c2cc([N+](=O)[O-])ccc2Cl)cc1	–
Active	Cc1ccc(NC(=O)c2cc([N+](=O)[O-])ccc2Cl)cc1	–
inactive	O=C(Nc1ccccc1)c1cc(Cl)ccc1[N+](=O)[O-]	–
Active	O=C(Nc1ccc([N+](=O)[O-])cc1)c1cc([N+](=O)[O-])ccc1Cl	–
Active	O=C(NCc1ccccc1)c1cc([N+](=O)[O-])ccc1Cl	–
Active	CC(C)NC(=O)c1cc([N+](=O)[O-])ccc1Cl	–
Active	C=CCNC(=O)c1cc([N+](=O)[O-])ccc1Cl	–
